Assay results taken from ChEMBL document CHEMBL3227922, “Synthesis and antitumor activity of sugar-ring hydroxyl analogues of daunorubicin” (J Med Chem, 1979).

Experiments:
[1] = test system: P388; test: Antitumor activity against mouse P388 cells allografted in CDF1 mouse assessed as tumor inhibition at 200 mg/kg, ip on days 5, 9 and 13 relative to untreated control; format: functional; conditions: route intraperitoneal
Method in brief: (§1)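 CDF₁ mice given 10⁶ P388 lymphocytic leukemia cells ip on day 0; drug ip on days 5, 9 and 13. Six mice per dose level (five for one compound). T/C % = median survival time as percent of untreated controls. Acute toxic death counted as survival under 5 days after treatment.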

[2] = test system: P388; test: Antitumor activity against mouse P388 cells allografted in CDF1 mouse assessed as tumor inhibition at 100 mg/kg, ip on days 5, 9 and 13 relative to untreated control; format: functional; conditions: route intraperitoneal; method in brief: as §1
[3] = test system: P388; test: Antitumor activity against mouse P388 cells allografted in CDF1 mouse assessed as tumor inhibition at 50 mg/kg, ip on days 5, 9 and 13 relative to untreated control; format: functional; conditions: route intraperitoneal; method in brief: as §1
[4] = test system: P388; test: Antitumor activity against mouse P388 cells allografted in CDF1 mouse assessed as tumor inhibition at 25 mg/kg, ip on days 5, 9 and 13 relative to untreated control; format: functional; conditions: route intraperitoneal; method in brief: as §1
[5] = test system: P388; test: Antitumor activity against mouse P388 cells allografted in CDF1 mouse assessed as tumor inhibition at 12.5 mg/kg, ip on days 5, 9 and 13 relative to untreated control; format: functional; conditions: route intraperitoneal; method in brief: as §1
[6] = test system: Mus musculus; test: Toxicity in CDF1 mouse allografted with mouse P388 cells assessed as survival at 12.5 to 200 mg/kg, ip on days 5, 9 and 13; format: organism-based; set-up: dose 12.5-200 mg/kg, route intraperitoneal; conditions: in vivo
Method in brief: (§2)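 CDF1 mice were inoculated ip with 10⁶ P388 lymphocytic leukemia cells on day 0. Drug was given ip on days 5, 9 and 13, with six mice per dose level. Read-out was median survival time as percent of untreated controls (T/C). Acute toxic-drug deaths were defined as survival under 5 days after treatment injection.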

[7] = test system: P388; test: Antitumor activity against mouse P388 cells allografted in CDF1 mouse assessed as tumor inhibition at 400 mg/kg, ip on days 5, 9 and 13 relative to untreated control; format: functional; conditions: route intraperitoneal; method in brief: as §1
[8] = test system: Mus musculus; test: Toxicity in CDF1 mouse allografted with mouse P388 cells assessed as survival at 25 to 400 mg/kg, ip on days 5, 9 and 13; format: organism-based; set-up: dose 25-400 mg/kg, route intraperitoneal; conditions: in vivo
Method in brief: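 Median survival time was expressed as percent of untreated controls (T/C). Acute toxic-drug deaths were scored as survival under 5 days after treatment injection.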

[9] = test system: Mus musculus; test: Toxicity in BDF1 mouse allografted with mouse B16 cells at 100 mg/kg, ip on day 5; conditions: in vivo
[10] = test system: Mus musculus; test: Toxicity in BDF1 mouse allografted with mouse B16 cells at 200 mg/kg, ip on day 5; conditions: in vivo
[11] = test system: B16; test: Antitumor activity against mouse B16 cells allografted in BDF1 mouse assessed as tumor inhibition at 50 mg/kg, ip on day 5 relative to untreated control; conditions: route intraperitoneal
[12] = test system: B16; test: Antitumor activity against mouse B16 cells allografted in BDF1 mouse assessed as tumor inhibition at 25 mg/kg, ip on day 5 relative to untreated control; conditions: route intraperitoneal
[13] = test system: B16; test: Antitumor activity against mouse B16 cells allografted in BDF1 mouse assessed as tumor inhibition at 12.5 mg/kg, ip on day 5 relative to untreated control; conditions: route intraperitoneal
[14] = test system: P388; test: Antitumor activity against mouse P388 cells allografted in CDF1 mouse assessed as tumor inhibition at 6.25 mg/kg, ip on days 5, 9 and 13 relative to untreated control; format: functional; conditions: route intraperitoneal; method in brief: as §1
[15] = test system: P388; test: Antitumor activity against mouse P388 cells allografted in CDF1 mouse assessed as tumor inhibition at 3.13 mg/kg, ip on days 5, 9 and 13 relative to untreated control; format: functional; conditions: route intraperitoneal; method in brief: as §1
[16] = test system: Mus musculus; test: Toxicity in CDF1 mouse allografted with mouse P388 cells assessed as survival at 3.13 to 50 mg/kg, ip on days 5, 9 and 13; format: organism-based; set-up: dose 3.13-50 mg/kg, route intraperitoneal; conditions: in vivo; method in brief: as §2
[17] = test system: P388; test: Antitumor activity against mouse P388 cells allografted in CDF1 mouse assessed as tumor inhibition at 32 mg/kg, ip on days 5, 9 and 13 relative to untreated control; format: functional; conditions: route intraperitoneal; method in brief: as §1
[18] = test system: P388; test: Antitumor activity against mouse P388 cells allografted in CDF1 mouse assessed as tumor inhibition at 16 mg/kg, ip on days 5, 9 and 13 relative to untreated control; format: functional; conditions: route intraperitoneal; method in brief: as §1
[19] = test system: P388; test: Antitumor activity against mouse P388 cells allografted in CDF1 mouse assessed as tumor inhibition at 8 mg/kg, ip on days 5, 9 and 13 relative to untreated control; format: functional; conditions: route intraperitoneal; method in brief: as §1
[20] = test system: P388; test: Antitumor activity against mouse P388 cells allografted in CDF1 mouse assessed as tumor inhibition at 4 mg/kg, ip on days 5, 9 and 13 relative to untreated control; format: functional; conditions: route intraperitoneal; method in brief: as §1
[21] = test system: P388; test: Antitumor activity against mouse P388 cells allografted in CDF1 mouse assessed as tumor inhibition at 2 mg/kg, ip on days 5, 9 and 13 relative to untreated control; format: functional; conditions: route intraperitoneal; method in brief: as §1
[22] = test system: Mus musculus; test: Toxicity in CDF1 mouse allografted with mouse P388 cells assessed as survival at 2 to 32 mg/kg, ip on days 5, 9 and 13; format: organism-based; set-up: dose 2-32 mg/kg, route intraperitoneal; conditions: in vivo; method in brief: as §2
[23] = test system: Mus musculus; test: Toxicity in BDF1 mouse allografted with mouse B16 cells at 16 mg/kg, ip on day 5; conditions: in vivo
[24] = test system: B16; test: Antitumor activity against mouse B16 cells allografted in BDF1 mouse assessed as tumor inhibition at 4 mg/kg, ip on day 5 relative to untreated control; conditions: route intraperitoneal
[25] = test system: B16; test: Antitumor activity against mouse B16 cells allografted in BDF1 mouse assessed as tumor inhibition at 2 mg/kg, ip on day 5 relative to untreated control; conditions: route intraperitoneal
[26] = test system: B16; test: Antitumor activity against mouse B16 cells allografted in BDF1 mouse assessed as tumor inhibition at 1 mg/kg, ip on day 5 relative to untreated control; conditions: route intraperitoneal
[27] = test system: P388; test: Antitumor activity against mouse P388 cells allografted in CDF1 mouse assessed as tumor inhibition at 1 mg/kg, ip on days 5, 9 and 13 relative to untreated control; format: functional; conditions: route intraperitoneal; method in brief: as §1
[28] = test system: Mus musculus; test: Toxicity in CDF1 mouse allografted with mouse P388 cells assessed as survival at 1 to 16 mg/kg, ip on days 5, 9 and 13; format: organism-based; set-up: dose 1-16 mg/kg, route intraperitoneal; conditions: in vivo; method in brief: as §2
[29] = test system: Mus musculus; test: Toxicity in BDF1 mouse allografted with mouse B16 cells at 1 to 16 mg/kg, ip on day 5; conditions: in vivo
[30] = test system: B16; test: Antitumor activity against mouse B16 cells allografted in BDF1 mouse assessed as tumor inhibition at 8 mg/kg, ip on day 5 relative to untreated control; conditions: route intraperitoneal
[31] = test system: B16; test: Antitumor activity against mouse B16 cells allografted in BDF1 mouse assessed as tumor inhibition at 16 mg/kg, ip on day 5 relative to untreated control; conditions: route intraperitoneal

## COc1cccc2c1C(=O)c1c(O)c3c(c(O)c1C2=O)C[C@@](O)(C(C)=O)C[C@@H]3O[C@H]1C[C@H](OC(C)=O)[C@H](OC(C)=O)[C@H](C)O1
[1]
  T/C: 186%
[2]
  T/C: 155%
[3]
  T/C: 110%
[4]
  T/C: 108%
[5]
  T/C: 100%
[6]
  Activity: Non-toxic

## COc1cccc2c1C(=O)c1c(O)c3c(c(O)c1C2=O)C[C@@](O)(C(C)=O)C[C@@H]3O[C@H]1C[C@H](O)[C@H](O)[C@H](C)O1
[2]
  T/C: 156%
[3]
  T/C: 183%
[4]
  T/C: 125%
[7]
  T/C: 89%
[8]
  Activity: Non-toxic
[9]
  Activity: Toxic
[10]
  Activity: Toxic
[11]
  T/C: 146%
[12]
  T/C: 126%
[13]
  T/C: 113%

## COc1cccc2c1C(=O)c1c(O)c3c(c(O)c1C2=O)C[C@@](O)(C(C)=O)C[C@@H]3O[C@@H]1C[C@H](OC(=O)c2ccc([N+](=O)[O-])cc2)[C@H](OC(=O)c2ccc([N+](=O)[O-])cc2)[C@@H](C)O1
[3]
  T/C: 105%
[4]
  T/C: 107%
[5]
  T/C: 110%
[14]
  T/C: 106%
[15]
  T/C: 101%
[16]
  Activity: Non-toxic

## COc1cccc2c1C(=O)c1c(O)c3c(c(O)c1C2=O)C[C@@](O)(C(C)=O)C[C@@H]3O[C@H]1C[C@H](OC(=O)c2ccc([N+](=O)[O-])cc2)[C@H](OC(=O)c2ccc([N+](=O)[O-])cc2)[C@@H](C)O1
[3]
  T/C: 101%
[4]
  T/C: 106%
[5]
  T/C: 99%
[14]
  T/C: 100%
[15]
  T/C: 98%
[16]
  Activity: Non-toxic

## COc1cccc2c1C(=O)c1c(O)c3c(c(O)c1C2=O)C[C@@](O)(C(C)=O)C[C@@H]3O[C@@H]1C[C@H](O)[C@H](O)[C@@H](C)O1
[3]
  T/C: 101%
[4]
  T/C: 101%
[5]
  T/C: 100%
[14]
  T/C: 100%
[15]
  T/C: 99%
[16]
  Activity: Non-toxic

## COc1cccc2c1C(=O)c1c(O)c3c(c(O)c1C2=O)C[C@@](O)(C(C)=O)C[C@@H]3O[C@H]1C[C@H](O)[C@H](O)[C@@H](C)O1
[3]
  T/C: 102%
[4]
  T/C: 100%
[5]
  T/C: 97%
[14]
  T/C: 102%
[15]
  T/C: 100%
[16]
  Activity: Non-toxic

## COc1cccc2c1C(=O)c1c(O)c3c(c(O)c1C2=O)C[C@@](O)(C(C)=O)C[C@@H]3O[C@H]1C[C@H](N)[C@H](O)[C@H](C)O1 [DAUNORUBICIN]
[17]
  T/C: 97%
[18]
  T/C: 122%
[19]
  T/C: 151%
[20]
  T/C: 123%
[21]
  T/C: 116%
[22]
  Activity: Non-toxic
[23]
  Activity: Toxic
[24]
  T/C: 96%
[25]
  T/C: 127%
[26]
  T/C: 122%

## COc1cccc2c1C(=O)c1c(O)c3c(c(O)c1C2=O)C[C@@](O)(C(=O)CO)C[C@@H]3O[C@H]1C[C@H](N)[C@H](O)[C@H](C)O1 [DOXORUBICIN]
[18]
  T/C: 114%
[19]
  T/C: 150%
[20]
  T/C: 149%
[21]
  T/C: 132%
[27]
  T/C: 118%
[28]
  Activity: Non-toxic
[29]
  Activity: Non-toxic
[30]
  T/C: 150%
[24]
  T/C: 132%
[25]
  T/C: 122%
[26]
  T/C: 118%
[31]
  T/C: 156%
